Laboratory results published in ChEMBL document CHEMBL4130594 (ACS Med Chem Lett, 2017).
pIC50: −log10 of the molar value.

Legend:
[1] = Drug uptake in human PC3 cells at 100000 cpm preincubated for 2 hrs measured up to 8 hrs under normoxic condition by gamma counting analysis; assay type: ADME, cell-based; conditions: pc-3, 8 h
[2] = Drug uptake in human PC3 cells at 100000 cpm preincubated for 2 hrs measured up to 8 hrs under hypoxic condition by gamma counting analysis; assay type: ADME, cell-based; conditions: pc-3, 8 h
[3] = 1-octanol/phosphate buffered saline distribution coefficient, log D of the compound at 400000 cpm at pH 7.4 by gamma counting method; assay type: physicochemical
[4] = Drug uptake in human DU145 cells at 100000 cpm preincubated for 2 hrs measured up to 8 hrs under normoxic condition by gamma counting analysis; assay type: ADME, cell-based; conditions: du-145, 8 h
[5] = Drug uptake in human DU145 cells at 100000 cpm preincubated for 2 hrs measured up to 8 hrs under hypoxic condition by gamma counting analysis; assay type: ADME, cell-based; conditions: du-145, 8 h
PC-3 [6] = test: Selectivity index, ratio of IC50 for human PC3 cells under normoxic condition to IC50 for human PC3 cells under hypoxic condition; assay type: functional
In short: (§1)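 Hypoxia cytotoxicity ratio = IC50(air)/IC50(N2), from IC50 values after 2 h exposure of DU145 or PC-3 cells. Based on two or more independent experiments in quintuplicate.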

DU-145 [7] = test: Selectivity index, ratio of IC50 for human DU145 cells under normoxic condition to IC50 for human DU145 cells under hypoxic condition; assay type: functional; in short: as §1
DU-145 [8] = test: Cytotoxicity against human DU145 cells incubated for 2 hrs under hypoxic condition measured after 72 hrs by Alamar blue assay; assay type: functional, cell-based
In short: (§2)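 DU145 and PC-3 cells exposed 2 h under hypoxia (N2) or normoxia (air). IC50 determined. Mean ± SEM of two or more independent experiments, each in quintuplicate.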

PC-3 [9] = test: Cytotoxicity against human PC3 cells incubated for 2 hrs under hypoxic condition measured after 72 hrs by Alamar blue assay; assay type: functional, cell-based; in short: as §2
PC-3 [10] = test: Cytotoxicity against human PC3 cells incubated for 2 hrs under normoxic condition measured after 72 hrs by Alamar blue assay; assay type: functional, cell-based; in short: as §2
DU-145 [11] = test: Cytotoxicity against human DU145 cells incubated for 2 hrs under normoxic condition measured after 72 hrs by Alamar blue assay; assay type: functional, cell-based; in short: as §2

In the case of `Cn1c(COP(=O)(N(CCBr)Cc2cn(Cc3ccccc3)nn2)N(CCBr)Cc2nnn(Cc3ccccc3)c2[125I])cnc1[N+](=O)[O-]` (stereo unspecified), the Drug uptake [1] was 2%, the Drug uptake [2] was 4% and the logD [3] was 0.55. The Drug uptake [4] was 2% and the Drug uptake [5] was 4%.
For `Cn1c(COP(=O)(NCCBr)NCCBr)cnc1[N+](=O)[O-]` [EVOFOSFAMIDE], the “Ratio IC50” value (PC-3 [6]) was 106, the “Ratio IC50” value (DU-145 [7]) was 203 and the pIC50 (DU-145 [8]) was 5.38. For the same compound, the pIC50 (PC-3 [9]) was 5.19, the pIC50 (PC-3 [10]) was 3.16 and the pIC50 (DU-145 [11]) was 3.07.
